Structures are written as SMILES. Calls of active or inactive are those of the source. The calls are words filed in the database; no cut-off is given here.

In ChEMBL document CHEMBL5370586 (J Nat Prod, 2023) one finds Activity and IC50 data, which are given here for 1 compound.

Series [1] deals with DU-145. The series is described as follows: Induction of cell cycle arrest in human DU-145 cells assessed as arrest in G1/S phase by measuring reduction in CDK2 protein expression at IC50 concentration incubated for 48 hrs by Western blotting analysis. In kind it is functional, cell-based. An outline of the steps:
(§1)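 DU145 or PC-3 cells seeded at 5 × 10^4 per well and given CBD for 48 h. Lysed in ice-cold RIPA with protease/phosphatase inhibitor; 40 μg protein per lane, SDS-PAGE, PVDF transfer, milk block. Primary antibodies overnight at 4 °C, then HRP secondary 1 h at room temperature, chemiluminescence. Densitometry normalised to loading control, then to vehicle; at least three experiments.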

Series [2] has as its system DU-145. The experiment in a line: Induction of cell cycle arrest in human DU-145 cells assessed as arrest in G2/M phase by measuring reduction in CDK7 protein expression at IC50 concentration incubated for 48 hrs by Western blotting analysis. In kind it is functional, cell-based. A digest of the protocol: as §1
(In general: Immunoblotting shows a protein as a band on a membrane.)

The test system of series [3] is PC-3. The series is described as follows: Induction of cell death in human PC-3 cells assessed as reduction in cell nucleus circularity at 1 to 10 uM measured after 72 hrs by Hoechst 33342 staining based high content imaging fluorescence microscopic analysis. The format is functional. As to conditions: dose 1-10 µM. A digest of the protocol: (§2)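 DU145 or PC-3 cells seeded at 2 × 10^3 per well and given CBD at 1, 5 or 10 μM with serum for 72 h; staurosporine as positive control. Stained 30 min with Hoechst 33342 (1:5000), YO-PRO-1 (1:1000) and PI (1:1000). High-content imaging with a 63× water objective. Hoechst gave confluency, nucleus area and circularity; YO-PRO/PI gave healthy, early and late apoptotic fractions.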

Series [4] deals with PC-3. The experiment in a line: Antiproliferative activity against human PC-3 cells assessed as reduction in cell colonies incubated for 48 hrs detached and reseeded without compound and measured after 7 days by glutaraldehyde/crystal violet staining based clonogenic assay relative to control. The format is functional. Set-up: scale not given: the % may be the effect or the level left. A digest of the protocol:
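PC-3 cells left to adhere 24 h, then treated 48 h. Detached and reseeded at 500 cells per well without drug, then grown 7 days at 37 °C, 5% CO2, with medium changed every 2–3 days. Colonies fixed and stained with glutaraldehyde/crystal violet and counted.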

The test system of series [5] is PC-3. The experiment in a line: Induction of apoptosis in human PC-3 cells assessed as reduction in fraction of healthy cells at 1 to 10 uM incubated for 72 hrs by YO-PRO and propidium iodide staining based high content imaging fluorescence microscopic analysis. The conditions noted are these: dose 1-10 µM. The format is functional, cell-based. A digest of the protocol: as §2

Series [6] relates to PC-3. The experiment in a line: Induction of cell cycle arrest in human PC-3 cells assessed as arrest in G1/S phase by measuring reduction in cyclin D3 protein expression at IC50 concentration incubated for 48 hrs by Western blotting analysis relative to control. The format is functional, cell-based. An outline of the steps: as §1
Series [7] relates to DU-145. The experiment in a line: Antiproliferative activity against human DU-145 cells assessed as reduction in cell viability incubated for 72 hrs in presence of LPI by MTT assay. The format is functional, cell-based. An outline of the steps: (§3)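 DU145 or PC-3 cells pretreated 1 h with SR141716 (CB1 antagonist), SR144528 (CB2 antagonist), capsazepine (TRPV1 antagonist) or LPI (GPR55 agonist), then given CBD for 72 h. MTT read-out as % of vehicle. Compared with CBD alone by t-test; at least three independent experiments.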

For series [8], the system named is PC-3. The experiment in a line: Anti-invasive activity against human PC-3 cells assessed as reduction in MMP-3 protein secretion incubated for 48 hrs by ELISA analysis. In kind it is functional, cell-based. Background: In an ELISA, binding on a coated surface is turned into a signal by an enzyme label.
The subject of series [9] is PC-3. The series is described as follows: Antiproliferative activity against human PC3 cells assessed as reduction in cell viability incubated for 72 hrs in serum deprivation condition by MTT assay. In kind it is functional, cell-based. The conditions noted are these: PC-3, 72 h. An outline of the steps: (§4)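 Cells seeded at 1 × 10^3 (DU145, PC-3), 6 × 10^3 (LNCaP), 2 × 10^3 (PWR-1E) or 4.5 × 10^3 (RWPE-1) per well and left to adhere 24 h. CBD (0–100 μM) then given for 72 h in serum-free medium. MTT added for 3 h at 37 °C, formazan dissolved in DMSO, absorbance read at 570 nm. Viability is % of vehicle; IC50 by nonlinear regression; at least three independent experiments.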
On the technique in general: Tetrazolium assays rely on reduction of a dye to a coloured formazan, in cell work by metabolically active cells.

Series [10] concerns PC-3. The series is described as follows: Anti-invasive activity against human PC-3 cells assessed as reduction in MMP-9 protein secretion incubated for 48 hrs by ELISA analysis. In kind it is functional, cell-based.
Series [11] has as its system DU-145. The experiment in a line: Antiproliferative activity against human DU-145 cells assessed as reduction in cell viability incubated for 72 hrs in presence of SR144528 by MTT assay. In kind it is functional, cell-based. An outline of the steps:
as §3

Series [12] concerns DU-145. The experiment in a line: Antiproliferative activity against human DU-145 cells assessed as reduction in cell count at IC50 concentration incubated for 48 hrs by flow cytometry analysis. In kind it is functional, cell-based. An outline of the steps:
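Six-well seeding at 4 × 10^4 (DU145) or 3 × 10^4 (PC-3) cells per well; CBD for 48 h. Supernatant and trypsinised adherent cells pooled and resuspended in ice-cold PBS. Cells counted by flow cytometry with forward/side scatter gating; at least three independent experiments.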

Series [13] has as its system DU-145. The series is described as follows: Induction of cell death in human DU-145 cells assessed as reduction in cell nucleus circularity at 1 to 10 uM measured after 72 hrs by Hoechst 33342 staining based high content imaging fluorescence microscopic analysis. The format is functional. As to conditions: dose 1-10 µM. An outline of the steps: as §2
In a further series the test system is LNCaP. The series is described as follows: Antiproliferative activity against human LNCaP cells assessed as reduction in cell viability incubated for 72 hrs in serum deprivation condition by MTT assay. In kind it is functional, cell-based. A digest of the protocol:
as §4

The subject of series [14] is PWR-1E. The series is described as follows: Induction of apoptosis in human PWR-1E cells assessed as late apoptotic cells at 1 to 10 uM incubated for 72 hrs by YO-PRO and propidium iodide staining based high content imaging fluorescence microscopic analysis. In kind it is toxicity, cell-based. As to conditions: dose 1-10 µM. A digest of the protocol: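 PWR-1E cells seeded at 2 × 10^3 per well and given CBD at 1, 2 or 10 μM without serum for 72 h. Stained with Hoechst 33342, YO-PRO-1 and PI, then imaged by high-content microscopy. Scored for confluency and for healthy, early and late apoptotic fractions; at least three independent experiments.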

The subject of series [15] is DU-145. The series is described as follows: Antiproliferative activity against human DU-145 cells assessed as reduction in cell viability incubated for 72 hrs in presence of 10% FBS by MTT assay. In kind it is functional, cell-based. The conditions noted are these: DU-145, 72 h. A digest of the protocol: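 Cells left to adhere 24 h, then exposed to CBD (0–100 μM) for 72 h in medium with 10% FBS. MTT incubation 3 h at 37 °C, DMSO solubilisation, A570. Viability relative to vehicle; IC50 from nonlinear regression; at least three independent experiments.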

Series [16] concerns PC-3. The experiment in a line: Induction of cell cycle arrest in human PC-3 cells assessed as arrest in G2/M phase by measuring reduction in CDK7 protein expression at IC50 concentration incubated for 48 hrs by Western blotting analysis. In kind it is functional, cell-based. An outline of the steps: as §1
Series [17] has as its system PWR-1E. The series is described as follows: Induction of cell death in human PWR-1E cells assessed as reduction in nucleus area at 1 to 10 uM incubated for 72 hrs by Hoechst 33342 staining based high-content fluorescence microscopy. The conditions noted are these: dose 1-10 µM. The format is toxicity.
In series [18] the test system is PC-3. The experiment in a line: Induction of cell cycle arrest in human PC-3 cells assessed as arrest in G2/M phase by measuring reduction in CDK1 protein expression at IC50 concentration incubated for 48 hrs by Western blotting analysis. The format is functional, cell-based. A digest of the protocol: as §1
Series [19] relates to PC-3. The series is described as follows: Anti-invasive activity against human PC-3 cells assessed as increase in E-cadherin protein expression incubated for 48 hrs by Western blotting analysis. In kind it is functional.
Series [20] deals with DU-145. The series is described as follows: Induction of apoptosis in human DU-145 cells at IC50 concentration incubated for 48 hrs by YO-PRO and PI staining based flow cytometry analysis. In kind it is functional, cell-based. An outline of the steps:
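After 48 h CBD, DU145 (4 × 10^4 per well) or PC-3 (3 × 10^4 per well) supernatant and trypsinised cells pooled. Stained in ice-cold PBS with YO-PRO (1:1000) and propidium iodide (1:1000). Flow cytometry gated live, early apoptotic and late apoptotic cells and DNA fragmentation.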

As a reminder, the IC50 is the midpoint of a concentration-inhibition curve. On to `C=C(C)[C@@H]1CCC(C)=C[C@H]1c1c(O)cc(CCCCC)cc1O` [CANNABIDIOL], for which the result in the series with DU-145 [1], in the series with PC-3 [6], in the series with DU-145 [7], in the series with DU-145 [11], in the series with DU-145 [12] and in the series on PC-3 [18] was Active. Moreover, the outcome in the series on DU-145 [2], in the series with PC-3 [3], in the series with PC-3 [5], with PC-3 [8], with PC-3 [10] and in the series with DU-145 [13] was inactive. Also, the outcome with PC-3 [16] and with DU-145 [20] was inactive. The Activity in the series with PC-3 [4] is listed as about 25%; in the series on PWR-1E [14] it was “Toxic”; in the series on PWR-1E [17], “Toxic”; with PC-3 [19], over 2. The figures for the half-inhibitory concentration (IC50) with PC-3 [9], with LNCaP and in the series with DU-145 [15] were 2900 nM, 2600 nM and 12300 nM, respectively.
